Screens deposited in PubChem by Broad Institute.
E-selectin induc = E-selectin induction in HUVECs, primary screen, imaging, HUVEC, immunofluorescence imaging, single point. normalized: neutral wells 0, TNF-alpha wells 100. activation, % at 7.58 µM. P16581. hit rate 0.37% among 260,000. AID 686992, 2013;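 active = mean E-selectin-positive cell signal at least 10% of the positive control, reached in at least 60% of replicates, without over 20% cell loss; inconclusive = no rule given, readout overlaps actives, possibly toxicity-flagged; inactive = the rest, including those meeting only one limit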
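System: HUVEC, human umbilical vein endothelial cells; quantity: 3,000 cells/well; buffer or medium: EGM-2 medium, gelatin-coated wells; dosing: single-point compound dose; detection: immunofluorescence imaging; evaluation: % PE-positive cells; benchmarks: TNF-alpha, DMSO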
RAD54 branch = inhibitors of human RAD54 branch migration, primary screen, biochemical, fluorescence, single point | hit rate 0.14% among 360,000 | inhibition, % at 10.4 µM | RAD54 Holliday junction branch migration, FAM/BHQ fluorescence;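 active = mean normalized replicate activity at least 40 and at least half of replicates scoring 40 or more; inconclusive = only one of the two criteria met; inactive = mean below 40 and under half of replicates reaching 40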;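 also: 0% = median of neutral control wells and 100% = median of positive control wells; inhibitors cause a drop in the FAM fluorescence signal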
rRNA inh HTS = reduced GFP signal of wild-type E. coli, primary screen, bacterial rRNA inhibitor project, GFP/RFP fluorescence, OD600, single point. E. coli WT GFP vs humanized-ribosome RFP mutants, 24 h; active compounds read low; DMSO median 0, no signal -100. GFP signal change (wild-type ribosome), % (no concentration beside the values). hit rate 1.6% among 350,000. AID 720706, 2013;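 active = significant combined selectivity score with lowered wild-type GFP, culture density cut under 30%, mutant RFP and density less affected; inactive = any of these conditions unmet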
AF4-AF9 inh = inhibitors of AF4 peptide binding to AF9, primary screen, biochemical, AlphaScreen, biotin-AF4 peptide, FLAG-AF9, single point; hit rate 0.47% among 350,000; Protein AF-9 (Homo sapiens), P42568; inhibition, % at 10 µM; AID 651704, 2012;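 active = every replicate reaching a set inhibition limit, whatever the replicate mean, cut at about 25% in these data; inconclusive = mean inhibition reaches that limit but some replicates miss it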;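 also: 0% = plate neutral control median and 100% = total signal loss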
RAD52 inh = RAD52 DNA annealing inhibitors, primary screen, biochemical, FRET, single point, set 2; recombinant RAD52 DNA annealing, FRET fluorescence; inhibition, % at 18.7 µM; hit rate 0.46% among 360,000; AID 651710, 2012;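 active = every replicate showing at least 50% inhibition; inconclusive = mean inhibition at least 50% but not in every replicate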
Target sequence (P43351 whole entry, looked up): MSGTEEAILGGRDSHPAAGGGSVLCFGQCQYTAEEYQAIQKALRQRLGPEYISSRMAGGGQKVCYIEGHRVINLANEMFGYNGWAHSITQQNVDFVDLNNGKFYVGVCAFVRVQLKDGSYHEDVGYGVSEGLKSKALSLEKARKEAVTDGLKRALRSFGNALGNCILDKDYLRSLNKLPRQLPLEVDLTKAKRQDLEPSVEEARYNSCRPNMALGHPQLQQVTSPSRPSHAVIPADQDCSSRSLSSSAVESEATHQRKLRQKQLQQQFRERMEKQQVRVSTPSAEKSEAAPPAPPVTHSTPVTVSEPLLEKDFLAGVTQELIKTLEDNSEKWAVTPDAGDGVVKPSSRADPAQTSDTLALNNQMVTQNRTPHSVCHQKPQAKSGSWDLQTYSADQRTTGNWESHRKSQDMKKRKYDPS
INS-1E GSIS act = GLuc luminescence reporter in INS-1E cells, primary screen for activators of glucose-dependent secretion of insulin | activation, % at 16.6 µM | hit rate 0.61% among 370,000 | INS-1E GLuc reporter insulin secretion, 2-3 h;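 active = lowest replicate activation of at least 40%, so every replicate reaches that level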;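 also: 0% = median of neutral control wells and 100% = median of IBMX positive control wells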
DNA binding = DNA binding of candidate compounds, dose response, artefact control for RAD54 inhibitor project, biochemical, fluorescence polarization, cherry-pick. hit rate 8% among 460. Acridine orange-DNA displacement, 20 min. shares compounds with RAD54 branch. AC50, µM (highest dose often 35 µM), inactives show at the highest dose activity change, negative = DNA binding;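 active = signal drop giving an AC50 within twice the top valid tested concentration of each sample, actives reach about 35 µM in these data; inactive = activity opposite to expected, plus the rest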;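 also: polarization loss reports compound binding to salmon sperm DNA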
Active calls of the source: *; i = inactive; ? = inconclusive; . = no result given. Compounds with a hit are over-represented: about 2.6% of the library has one in this group of screens.

SMILES	E-selectin induc	RAD54 branch	rRNA inh HTS	AF4-AF9 inh	RAD52 inh	INS-1E GSIS act	DNA binding
COc1ccc2c(-c3ccccc3)cc(SCC(=O)NC(N)=O)nc2c1	1	.	20	9	-16	4	.
C[C@H](CO)N1C[C@H](C)[C@H](CN(C)S(=O)(=O)c2ccc(Cl)cc2)Oc2c(NC(=O)Nc3ccc(F)cc3)cccc2C1=O	.	-3	-6	-10	-2	-13	.
C[C@@H]1CN([C@@H](C)CO)S(=O)(=O)c2ccc(C#C[C@@H](C)O)cc2O[C@H]1CN(C)Cc1ccccc1	0	-2	-10	3	15	-11	.
C[C@@H]1CN([C@@H](C)CO)C(=O)c2cccc(NC(=O)Nc3ccc(F)cc3)c2O[C@H]1CN(C)S(C)(=O)=O	.	0	3	1	5	8	.
O=C(CN1C(=O)c2ccccc2S1(=O)=O)NCCSCc1ccccc1Cl	.	-6	0	-1	-13	-7	.
COc1ccc(S(=O)(=O)Nc2ccc3c(c2)C(=O)N([C@@H](C)CO)C[C@H](C)[C@H](CN(C)C(=O)CCC(F)(F)F)OCCCC[C@@H](C)O3)cc1	0	-9	1	0	12	-10	.
COc1ccc(NC(=O)Nc2ccc3c(c2)C(=O)N([C@@H](C)CO)C[C@H](C)[C@@H](CN(C)C(=O)Nc2ccc4c(c2)OCO4)OCCCC[C@H](C)O3)cc1	0	3	-2	8	-11	25	.
Cc1[nH]ccc2c1[nH]c1cc(=O)ccc12	1	68*	12	0	41	3	-12%
Fc1cnc(N2CCc3ccccc32)nc1N1CCc2ccccc21	.	-5	.	.	.	.	.
CCCCN(CC)CCCNC(=S)Nc1ccc2nc(N3CCN(CC)CC3)cc(C)c2c1	.	71*	3	5	90*	25	0%
CN1CCN(c2nc(-c3cccs3)nc3ccccc23)CC1	.	71*	-16	9	8	31	-10%
COc1ccc(Cl)cc1NC(=O)CN1CCCCCC1	4	.	-1	0	-4	-7	.
O=C(Nc1ccc2c(c1)OCO2)c1cc(-c2ccncc2)nc2ccccc12	.	?	-22*	7	12	11	3%
COc1ccc(Nc2nc(N3CCCCC3)nc3ccccc23)c(OC)c1	.	55*	.	.	.	-28	9%
Cc1ccc(S(=O)(=O)NCCCNS(=O)(=O)c2ccccc2[N+](=O)[O-])cc1	.	?	-4	2	1	-6	-20%
COc1ccc(NC(=O)Nc2ccc3c(c2)C(=O)N([C@@H](C)CO)C[C@@H](C)[C@H](CN(C)C(=O)Nc2c(C)noc2C)OCCCC[C@@H](C)O3)cc1	0	3	-2	0	9	3	.
COc1ccc(NC(=O)Cn2cnc3ccccc3c2=O)cc1OC	.	.	-10	1	-8	0	.
C[C@@H]1CCCCO[C@H](CN(C)C(=O)C2CCCCC2)[C@H](C)CN([C@H](C)CO)C(=O)c2cc(NS(=O)(=O)c3cn(C)cn3)ccc2O1	0	0	-1	0	11	-2	.
CC1CCCCN1CCNC(=O)c1cc2c(=O)n(C)c3ccccc3c2n1C (stereo unspecified)	0	57*	-3	1	-2	5	-23%
O=C(NN=C1CCCCCC1)NC1CCCCC1	0	-6	.	.	.	-4	.
CCNC(=O)C[C@@H]1CC[C@H]2[C@@H](COc3ccc(NC(=O)c4cccc(C(F)(F)F)c4)cc3C(=O)N2C)O1	0	-1	0	.	.	-2	.
Cc1ccc2nc3c(c(N)c2c1)CCN3c1ccccc1	.	53*	.	.	.	.	-13%
COCC(=O)N(C)C[C@H]1Oc2cc(C#CCC(C)C)ccc2S(=O)(=O)N([C@@H](C)CO)C[C@@H]1C	1	-8	-2	4	-2	-4	.
CN(C)CCN(C(=O)c1ccco1)c1nc2cc3c(cc2s1)OCCO3	0	64*	-7	5	44	14	2%
CN1CCc2[nH]c3ccc(C(=O)NN)cc3c2C1	.	67*	.	.	.	.	3%
SMILES	E-selectin induc	RAD54 branch	rRNA inh HTS	AF4-AF9 inh	RAD52 inh	INS-1E GSIS act	DNA binding
CCN1CCN(CCCNC(=O)c2cc3c(=O)[nH]c4ccccc4c3s2)CC1	.	52*	.	.	.	22	-17%
Cc1cc(C)c(C(=O)/C=C/c2cccc3ccccc23)c(=O)[nH]1	2	.	10	6	-96	6	.
Cc1noc(C)c1NC(=O)N(C)C[C@@H]1OCCCC[C@H](C)Oc2ccc(NC(=O)c3ccccc3)cc2C(=O)N([C@@H](C)CO)C[C@H]1C	0	1	-1	-2	3	-8	.
COCCNC(=O)c1onc(CSc2cc(C)ccc2C)c1C(=O)O	0	-7	1	-1	-7	0	.
CCOC(=O)c1c(NC(C)=O)sc2c(OCC(O)CNC(C)(C)C)c(Br)ccc12 (stereo unspecified)	.	?	.	.	.	45*	-12%
CCOC(=O)c1cnc2c(C)c(Cl)ccc2c1NCCCN1CCOCC1	0	60*	-3	0	3	8	i
Cc1nc2ccccc2c2oc(C(=O)NCCN3CCN(C)CC3)cc12	.	?	4	-2	20	24	-13%
NCCN1CCN(CCN)CC1	.	50*	.	.	.	.	-11%
CCCC#Cc1ccc2c(c1)O[C@@H](CN(C)S(=O)(=O)c1cccc(OC)c1)[C@H](C)CN([C@H](C)CO)S2(=O)=O	0	.	-1	.	.	-23	.
O=C(CSc1nnc(-c2ccncc2)n1Cc1ccco1)Nc1ccccc1Cl	.	.	.	.	.	13	.
Cc1c(-c2cc(Br)ccc2O)nc2cc3c(cc2c1C)OCO3	.	?	6	3	-21	4	-23%
CCOC(=O)N1CCN(S(=O)(=O)c2ccc(C(=O)Nc3sc4c(c3C(=O)OC)CCN(C)C4)cc2)CC1	0	?	-15*	2	-77	-31	-7%
C[C@H](CO)N1C[C@H](C)[C@@H](CN(C)Cc2ccc3c(c2)OCO3)Oc2ccc(NC(=O)CCN3CCOCC3)cc2C1=O	.	-9	3	2	5	10	.
COc1cccc(OC)c1OC(=O)C1CC(=O)N(c2ccc3c(c2)OCCO3)C1 (stereo unspecified)	.	-6	1	0	-9	-1	.
COc1ccccc1NCc1cc(=O)oc2c(C)c(O)ccc12	0	0	-4	-2	-1	0	.
C[C@H]1CCCCO[C@H](CN(C)C(=O)Nc2ccccc2)[C@@H](C)CN([C@@H](C)CO)C(=O)c2cc(NS(=O)(=O)c3ccc(F)cc3)ccc2O1	0	12	-5	.	.	-35	.
